Laboratory results published in publication PMC2745822 (The Journal of pharmacology and experimental therapeutics, 2008).

What was measured:
[1] = target: T1, human M4 (Homo sapiens, UniProt P08173); experiment: Millipore GPCR Profiler functional screen, human M4; type: cell-based; conditions: full agonist CRC
T1 sequence (P08173 1-479): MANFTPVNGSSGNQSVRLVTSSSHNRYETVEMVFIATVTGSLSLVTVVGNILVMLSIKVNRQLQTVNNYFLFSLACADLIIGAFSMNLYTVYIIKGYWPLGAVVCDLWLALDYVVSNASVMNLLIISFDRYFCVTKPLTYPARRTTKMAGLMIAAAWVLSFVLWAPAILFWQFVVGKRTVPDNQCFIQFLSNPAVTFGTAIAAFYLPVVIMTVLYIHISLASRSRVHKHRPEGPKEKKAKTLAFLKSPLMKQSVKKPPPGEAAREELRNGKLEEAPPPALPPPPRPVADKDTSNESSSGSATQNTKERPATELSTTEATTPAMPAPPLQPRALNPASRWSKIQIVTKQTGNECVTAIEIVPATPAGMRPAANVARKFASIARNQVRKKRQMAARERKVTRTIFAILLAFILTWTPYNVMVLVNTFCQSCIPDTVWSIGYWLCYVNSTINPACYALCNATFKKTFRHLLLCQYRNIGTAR
Outline: (§1)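 Outsourced functional screening paradigm covering 16 GPCRs, chosen as family A subtypes among the closest relatives of mAChRs. Test compound was assessed for agonist, antagonist and allosteric potentiator activity by its effect on full concentration-response curves of each receptor's agonist.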

[2] = target: T2, rM4 receptor (Rattus norvegicus, UniProt P08485); experiment: [3H]NMS equilibrium radioligand binding, membranes from rM4-expressing CHO cells
T2 sequence (P08485 1-478): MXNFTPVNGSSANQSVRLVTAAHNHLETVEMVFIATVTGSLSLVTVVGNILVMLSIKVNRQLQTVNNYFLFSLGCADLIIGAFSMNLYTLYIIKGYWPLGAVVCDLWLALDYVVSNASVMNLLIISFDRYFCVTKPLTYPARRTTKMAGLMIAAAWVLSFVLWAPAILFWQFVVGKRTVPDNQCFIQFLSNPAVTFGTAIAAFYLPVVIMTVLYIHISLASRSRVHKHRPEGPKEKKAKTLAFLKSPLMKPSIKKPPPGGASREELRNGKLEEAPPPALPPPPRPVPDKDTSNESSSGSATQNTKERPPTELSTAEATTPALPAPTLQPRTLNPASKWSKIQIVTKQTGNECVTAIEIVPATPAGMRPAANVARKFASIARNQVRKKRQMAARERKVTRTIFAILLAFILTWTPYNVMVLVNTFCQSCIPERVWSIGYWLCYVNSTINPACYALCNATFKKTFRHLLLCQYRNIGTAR

[3] = target: serotonin 2B receptor (Homo sapiens, UniProt P41595); experiment: Millipore GPCR Profiler functional screen, serotonin 2B receptor; type: cell-based; conditions: full agonist CRC
serotonin 2B receptor, sequence (P41595 whole entry): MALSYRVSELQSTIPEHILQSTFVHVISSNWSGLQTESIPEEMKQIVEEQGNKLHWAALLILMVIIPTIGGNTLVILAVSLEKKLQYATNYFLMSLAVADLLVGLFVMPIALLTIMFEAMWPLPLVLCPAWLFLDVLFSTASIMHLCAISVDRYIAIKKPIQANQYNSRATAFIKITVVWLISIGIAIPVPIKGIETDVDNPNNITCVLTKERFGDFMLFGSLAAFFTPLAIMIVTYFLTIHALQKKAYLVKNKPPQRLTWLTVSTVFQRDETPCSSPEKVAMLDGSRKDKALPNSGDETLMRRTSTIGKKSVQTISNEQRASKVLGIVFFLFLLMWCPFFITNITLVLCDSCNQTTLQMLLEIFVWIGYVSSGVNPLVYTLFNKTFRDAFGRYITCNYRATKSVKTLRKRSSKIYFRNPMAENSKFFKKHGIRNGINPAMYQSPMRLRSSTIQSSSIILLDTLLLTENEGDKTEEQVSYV
Outline: as §1

[4] = tested on: panel of 68 discrete GPCRs, ion channels, transporters, and enzymes; experiment: MDS Pharma LeadProfiling Screen radioligand binding panel; conditions: 10 µM; for VU0152099 with the single exception of GABAA receptors
[5] = target: T3, M1 mAChR (Rattus norvegicus, UniProt P08482); experiment: Calcium mobilization selectivity assay, CHO K1 cells expressing M1; type: cell-based; conditions: 30 µM compound
T3 sequence (P08482 1-460): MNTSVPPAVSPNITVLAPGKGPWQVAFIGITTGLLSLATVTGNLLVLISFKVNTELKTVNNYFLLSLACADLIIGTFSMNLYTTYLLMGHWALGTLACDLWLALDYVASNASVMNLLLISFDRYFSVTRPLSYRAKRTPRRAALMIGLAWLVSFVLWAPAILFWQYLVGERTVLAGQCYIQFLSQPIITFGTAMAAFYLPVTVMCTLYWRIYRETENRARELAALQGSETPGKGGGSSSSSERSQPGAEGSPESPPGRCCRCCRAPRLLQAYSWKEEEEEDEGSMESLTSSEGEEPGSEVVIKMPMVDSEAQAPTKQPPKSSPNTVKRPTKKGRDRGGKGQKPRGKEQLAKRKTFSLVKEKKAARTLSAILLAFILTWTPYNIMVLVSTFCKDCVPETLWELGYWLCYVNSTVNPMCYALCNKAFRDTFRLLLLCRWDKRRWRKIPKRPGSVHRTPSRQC
Outline: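 CHO K1 cells stably expressing rat M1 or human M3 or M5, coupled through endogenous Gq. Seeded 50,000 cells/well and held overnight in antibiotic-free medium at 37°C/5% CO2. Loaded with 2 µM Fluo-4 AM for 45 min at 37°C in HBSS/20 mM HEPES/2.5 mM probenecid, pH 7.4. […] Three independent experiments.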

[6] = Brain and plasma exposure pharmacokinetic profiling; type: in vivo, rat; conditions: male rats, 56.6 mg/kg i.p.; mean ± S.E.M., n = 3
Outline: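 Male Sprague-Dawley rats (225–250 g), fasted overnight. Test compound dissolved at 56.6 mg/ml in 10% Tween 80/water, pH ~7.0 (1 N NaOH), sonicated, and given at 56.6 mg/kg i.p. Brain and trunk plasma taken at 0.5, 1, 2 and 4 h, three rats per time point. Brain homogenized in acetonitrile/methanol and plasma precipitated with acidified acetonitrile, both with internal standard. Analyzed by positive-ESI LC-MS-MS, linear 50 ng/ml–100 µg/ml. AUC0-∞ by trapezoidal method.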

[7] = target: T4, M2 mAChR (Homo sapiens, UniProt P08172); experiment: Calcium mobilization selectivity assay, CHO K1 cells expressing M2-Gqi5; type: cell-based; conditions: 30 µM compound
T4 sequence (P08172 1-466): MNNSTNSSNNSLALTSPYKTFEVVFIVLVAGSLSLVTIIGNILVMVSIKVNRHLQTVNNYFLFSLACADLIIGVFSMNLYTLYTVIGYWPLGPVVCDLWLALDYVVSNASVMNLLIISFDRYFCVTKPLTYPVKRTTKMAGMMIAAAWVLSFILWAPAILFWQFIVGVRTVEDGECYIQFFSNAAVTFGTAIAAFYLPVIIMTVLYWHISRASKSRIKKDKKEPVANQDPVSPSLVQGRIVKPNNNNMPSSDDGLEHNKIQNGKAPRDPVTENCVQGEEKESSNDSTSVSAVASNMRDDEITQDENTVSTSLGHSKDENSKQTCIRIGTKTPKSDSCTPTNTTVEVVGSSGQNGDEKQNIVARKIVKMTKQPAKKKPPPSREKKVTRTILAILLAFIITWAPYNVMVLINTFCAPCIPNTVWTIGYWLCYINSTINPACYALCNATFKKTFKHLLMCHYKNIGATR
Outline: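 CHO K1 cells stably co-expressing human M2 and chimeric Gqi5, grown with 500 µg/ml hygromycin B. Seeded 60,000 cells/well and kept overnight in antibiotic-free medium at 37°C/5% CO2. Loaded with 2 µM Fluo-4 AM for 45 min at 37°C in HBSS/HEPES/probenecid buffer, pH 7.4. […] Three independent experiments.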

Cc1cc(C)c2c(N)c(C(=O)NCc3ccc4c(c3)OCO4)sc2n1 [VU0152099, 3-amino-N-(benzo[d][1,3]dioxol-5-ylmethyl)-4,6-dimethylthieno[2,3-b]pyridine carboxamide]
potentiation of ACh-induced activation of human M4 [1]: induced a robust potentiation of ACh-induced activation of human M4
displacement of [3H]NMS ([2]; 0.1 nM [3H]NMS, concentrations up to 30 µM): neither M4 PAM displaced
leftward shift in the potency of ACh to displace [3H]NMS ([2]; 10 µM compound): 25 fold
antagonist activity at serotonin 2B receptor [3]: weak antagonist activity at serotonin 2B receptor
displacement of binding, all targets tested [4]: less than 50%
shift in the ACh CRC at M1 [5]: No shift in the ACh CRC was observed
AUC brain / AUC plasma [6]: 0.39 ± 0.01
Mean AUC (0-∞) brain [6]: 4751.80 ± 666.17 ng·h/g
Mean AUC(0-∞) plasma [6]: 11928.00 ± 1472.36 ng·h/mL
t1/2 brain [6]: 1.25 ± 0.023 h
t1/2 plasma [6]: 1.66 ± 0.39 h
shift in the ACh CRC at M2-Gqi5 [7]: No shift in the ACh CRC was observed
